Holding throughout (format): functional
The test system of experiment [1] is P388. Nature of the experiment: Antitumor activity against mouse P388 cells allografted in DBA/2 mouse assessed as increase in survival rate at 5 mg/kg/day, ip administered for 2 weeks relative to control. To be noted: route intraperitoneal.
Experiment [2] in a line: Cytotoxicity against human Hep2 cells assessed a growth inhibition by rapid microtiter technique. Conditions: HEp-2, read-out: ED50 (the source's name). In a few lines: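 Human laryngeal epidermoid carcinoma H.Ep.-2 cells run in a rapid microtiter cytotoxicity assay. ED50 is calculated as the dose that inhibits net cell growth to 50% of control growth. Compounds with ED50 ≤ 4 µg/mL are scored active.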

Experiment [3] deals with W256. Nature of the experiment: Antitumor activity against […] allografted in Sprague-Dawley rat assessed as increase in survival rate at 2.5 mg/kg/day, ip relative to control. To be noted: route intraperitoneal. In a few lines: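 Walker 256 ascites carcinosarcoma: 10^6 tumor cells implanted ip into male Sprague-Dawley rats (~80 g), with daily ip dosing of compounds. Result expressed as T/C; a T/C ≥ 125% counts as active. Melphalan was the positive standard. Animal numbers per group were recorded for each test.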

For experiment [4], the system named is P388. In words: Antitumor activity against mouse P388 cells allografted in DBA/2 mouse assessed as increase in survival rate at 4 mg/kg/day, ip administered for 2 weeks relative to control. To be noted: route intraperitoneal.
In experiment [5] the test system is W256. Nature of the experiment: Antitumor activity against […] allografted in Sprague-Dawley rat assessed as increase in survival rate at 1.25 mg/kg/day, ip relative to control. To be noted: route intraperitoneal.
The subject of experiment [6] is P388. Nature of the experiment: Antitumor activity against mouse P388 cells allografted in DBA/2 mouse assessed as increase in survival rate at 25 mg/kg/day, ip administered for 2 weeks relative to control. To be noted: route intraperitoneal.
Experiment [7] deals with P388. Nature of the experiment: Antitumor activity against mouse P388 cells allografted in DBA/2 mouse assessed as increase in survival rate at 16.8 mg/kg/day, ip administered for 2 weeks relative to control. To be noted: route intraperitoneal.

SMILES strings stand for the structures. Converted amounts (≈) assume the structure as drawn.

Regarding `CC1(CO)CC=CC1=O` (stereo not drawn), the T/C in experiment [1] turned out to be 105%; in experiment [3] it was 100%. In addition, the EC50 in experiment [2] was found to be 15.8 µg/mL (≈ 125 µM).
Consider `CC(=O)OCC1(C)CC=CC1=O` (stereo not drawn), for which the T/C in experiment [1] and in experiment [3] was 105% each time. The EC50 in experiment [2] turned out to be 18.3 µg/mL (≈ 109 µM).
Consider `CC1(COC(=O)/C=C/c2ccccc2)CC=CC1=O` (stereo not drawn), for which the T/C in experiment [4] is given as 131%; in experiment [3] it was 136%. In experiment [2], the EC50 was 3.5 µg/mL (≈ 13.7 µM).
Turning to `COc1cc(C(=O)OCC2(C)CC=CC2=O)cc(OC)c1OC` (stereo not drawn), the values for the T/C in experiment [5] and in experiment [1] were 223% and 140%, respectively. Also, the EC50 in experiment [2] was 3.6 µg/mL (≈ 11.2 µM).
With `CC1(COC(=O)CCCCCCCCC(=O)OCC2(C)CC=CC2=O)CC=CC1=O` (stereo not drawn), the T/C in experiment [4] was 109%; in experiment [3] it was 108%. Also, the EC50 in experiment [2] is 14.6 µg/mL (≈ 34.9 µM).
With `CCOC(=O)C1(C)CC=CC1=O` (stereo not drawn), the T/C in experiment [1] and in experiment [3] was 103% in each case. Also, the EC50 in experiment [2] was 17.2 µg/mL (≈ 102 µM).
On to `O=C1C=CCC1`, for which the T/C was 121% in experiment [1] and 188% in experiment [3]. The EC50 in experiment [2] is above 50 µg/mL.
Take `CCOC(=O)/C=C/c1ccccc1` [ETHYL CINNAMATE]: the EC50 in experiment [2] is above 50 µg/mL.
Take `O=c1[nH]cc(F)c(=O)[nH]1` [FLUOROURACIL]: in experiment [6], the T/C is reported as 186%.
As for `C=C1C(=O)O[C@@H]2C[C@@H](C)[C@@H]3C=CC(=O)[C@@]3(C)[C@@H](O)[C@H]12` [HELENALIN], in experiment [2], the EC50 worked out at 0.08 µg/mL (≈ 0.305 µM). In addition, the figures for the T/C in experiment [3] and in experiment [7] were 316% and 127%, respectively.
Regarding `N[C@@H](Cc1ccc(N(CCCl)CCCl)cc1)C(=O)O` [MELPHALAN], the T/C in experiment [3] was 317%; in experiment [6], 168%.

These data come from ChEMBL document CHEMBL3244088, “Antitumor agents 32. Synthesis and antitumor activity of cyclopentenone derivatives related to helenalin” (1978).
